From PubChem
Most compounds without a hit are left out; they make up all but 5.3% or so of the library.
NALP3 yeast inh: inhibitors of NALP3 inflammasome in yeast | Yeast reconstituted NLRP3/ASC/caspase-1, beta-gal luminescence, 24 h | inhibition, % at 10 µM | 330,000 tested, 0.39% active;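 active = inhibition of 50% or more; inactive = inhibition below 50%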
T cruzi inh: blocks replication of Trypanosoma cruzi | T. cruzi beta-gal in NIH3T3, luminescence, 90 h | inhibition, % (concentration not given with the values) | 300,000 tested, 1.4% active | AID 1885;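 active = mean inhibition across valid replicates above about 55%, limit read from the data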;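 note: signal also drops with host cell toxicity which is not excluded here; higher percent means less beta-gal luminescence so fewer parasites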
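System: Mouse NIH/3T3 fibroblasts infected with β-gal-expressing T. cruzi Tulahuen C4 | Quantity: NIH/3T3 cells, 5,000 per well | Reagent: 5000 reporter trypomastigotes per well | Dosing: Compound pinned at 50 nL/well, DMSO | Schedule: 3 h host attachment, then at least 90 h co-culture | Detection: GalScreen luminescence, 60 min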
Calb FLC: C. albicans growth modulation with fluconazole. C. albicans CaCi-2 + fluconazole, Alamar Blue growth, 48 h. 300,000 tested, 0.57% active. growth inhibition, % (test concentration not listed). AID 1979;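 active = growth inhibition above about 58% in most replicates, limit read from the data, passing the limit was not always enough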;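 note: all wells also contain fluconazole at 8 µg/ml as a sub-toxic cotreatment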
Mdm2-MdmX inh: disrupts the human Mdm2-MdmX interaction | SaOS-2 split-luciferase Mdm2/MdmX complementation, luminescence | inhibition, % at 8 µM | 330,000 tested, 3% active | AID 485346;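 active = inhibition of at least 50% at 8 µM in the primary screen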
Beta apoptosis: blocks beta cell apoptosis. INS-1E cytokine-induced death, ATP luminescence, 48 h; percent of positive-control rescue, neutral wells zero. protection from apoptosis, % (test concentration not listed). 300,000 tested, 0.8% active;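 active = Every replicate reaches about 75%, or at least half do and their mean reaches it too, limit read from the data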;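 note: higher means more ATP so stronger rescue from cytokine killing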
CSC inhib: cancer stem cell inhibition; cancer stem cell-like cells viability, luminescence; inhibition, % at 7.5 µM; 300,000 tested, 1.1% active; AID 2717; in the data active = inhibition above about 75%; tested in HMLE shEcad cells
Mdm2-MdmX conf: confirmation of human Mdm2/MdmX interaction inhibitors | shares compounds with Mdm2-MdmX inh | Mdm2-MdmX binding, luminescent assay | inhibition, % at 8 µM | 10,000 tested, 55% active | AID 489028; in the data active = inhibition above about 40%
Full FLuc ctr: counter-screen for Mdm2/MdmX inhibitors: full-length luciferase. shares compounds with Mdm2-MdmX inh. SaOS-2 full-length luciferase counterscreen, luminescence. inhibition, % at 8 µM. 6,200 tested, 77% active. AID 504607;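 active = mean inhibition at 8 µM reaching about 37%, which flags the compound as non-specific, limit read from the data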;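 note: p53-null SaOS-2 cells with luciferase driven by a doxycycline-inducible promoter; compound on cells about two nights before reading with doxycycline added after day one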
Large screens that a line does not name were inactive (follow-up assays come after a bar, where shown).

C/C(CC(=O)NC1CCCCC1)=N\NC(=O)c1ccc(Br)cc1	none
COc1ccc(CNC(=O)CCSc2ccc(F)cc2)cc1OC	none
COc1ccccc1-c1cc(C(F)(F)F)nc(S(=O)(=O)CCCC(=O)N2CCCCC2C)n1 (stereo not given)	Mdm2-MdmX inh 97 | Mdm2-MdmX conf 69 | Full FLuc ctr inactive
Cc1nnc(NC(=O)CS(=O)(=O)Cc2ccccc2)s1	none (no result: Beta apoptosis, CSC inhib)
COc1ccccc1-c1cc(C(F)(F)F)nc(S(=O)(=O)CCCC(=O)Nc2cc(C)on2)n1	Mdm2-MdmX inh 100 | Mdm2-MdmX conf 99 | Full FLuc ctr inactive
COc1ccc2cc(C#N)c(Nc3cccc(F)c3)nc2c1	none
COc1ccc(NC(=O)CN2C(=O)NC(C)(c3ccc4c(c3)OCO4)C2=O)cc1S(N)(=O)=O (stereo not given)	none (no result: T cruzi inh, Calb FLC)
COc1ccc(-c2nnc(SCC(=O)NC3CCCC3)n2C)cc1	none
CC1CCCC(NC(=O)COC(=O)[C@@H](NC(=O)c2ccco2)C(C)C)C1C (stereo not given in full)	none
COC(=O)C1=CN(c2cc(C)cc(C)c2)C=C(C(=O)OC)C1c1ccc(OC)c(O)c1	none
O=C(CCC(=O)N1CCOc2ccc(Cl)cc21)NCCCN1CCC(Cc2ccccc2)CC1	Mdm2-MdmX inh 82.9 | Mdm2-MdmX conf 49.9 | Full FLuc ctr 95.3
COc1ccc(/C=N/NC(N)=S)cc1OC(=O)c1cccc2ccccc12	T cruzi inh inconclusive, Calb FLC inconclusive, Mdm2-MdmX inh 61 | Mdm2-MdmX conf inactive
Cc1ccc(NC(=S)/N=C(\N)Nc2nc(C)c3cc(C)ccc3n2)c(C)c1	Mdm2-MdmX inh 72 | Mdm2-MdmX conf 41 | Full FLuc ctr 79
COC(=O)c1cc(Cl)cc2c(C)c(C3(O)CCCCC3)[nH]c12	none
CCOC(=O)C1CCCN(S(=O)(=O)CCNC(=O)c2ccccc2)C1 (stereo not given)	none (no result: Beta apoptosis)
COc1ccc(Nc2nc3ccccc3nc2NS(=O)(=O)c2cccs2)cc1	none (no result: Beta apoptosis)
CCC(=O)c1coc2ccc(O)cc12	none
CN(C)/C=C/C(=O)c1ccc2noc(-c3cccc(F)c3)c2c1	Mdm2-MdmX inh 53.1 | Mdm2-MdmX conf inactive
O=C(NC1CCC(O)CC1)c1ccc(-c2ccc(Cl)cc2)o1 (stereo not given)	none
Cn1nnnc1Sc1ncnc2scc(-c3ccccc3Cl)c12	Mdm2-MdmX inh 68 (no result: T cruzi inh, Calb FLC) | Mdm2-MdmX conf 59 | Full FLuc ctr inactive
Cc1cc2c(cc1C)C(c1ccccc1F)CC(=O)N2 (stereo not given)	none
O=C(CCl)N=c1sccn1Cc1ccccc1Cl	T cruzi inh 60.9, Mdm2-MdmX inh 99.4 | Mdm2-MdmX conf 99.0 | Full FLuc ctr 51.3
Cc1ccc(-c2nc(NC(=O)c3nn(C)cc3[N+](=O)[O-])sc2C)cc1	Mdm2-MdmX inh 79, Beta apoptosis 116 (no result: CSC inhib) | Mdm2-MdmX conf 100 | Full FLuc ctr 53
COc1cc(NC2c3ccccc3C(=O)N2Cc2ccccc2)cc(OC)c1OC (stereo not given)	none
O=C1[C@H]2[C@@H](c3ccc(F)cc3)N3C(=O)N(c4cccc(Br)c4)C(=O)[C@@]3(Cc3ccc(Cl)cc3)[C@H]2C(=O)N1C1CCCCC1	none
CCOc1ccc(NC(=O)c2cc(OC)nc3ccccc23)cc1	Mdm2-MdmX inh 63 | Mdm2-MdmX conf 59 | Full FLuc ctr 71
c1csc(CNc2ncnc3ccc(-c4ccc5c(c4)OCO5)cc23)c1	none (no result: T cruzi inh, Calb FLC)
O=C(NC(=S)Nc1nc(-c2cccc([N+](=O)[O-])c2)cs1)c1cc(Cl)ccc1Cl	Mdm2-MdmX inh 52 | Mdm2-MdmX conf inactive
Cc1ccc(C(=O)CSc2n[nH]c(C)n2)cc1	none
Cc1nc2ccccc2c2oc(C(=O)N3CCN(c4ccc([N+](=O)[O-])cc4)CC3)cc12	Mdm2-MdmX inh 86 | Mdm2-MdmX conf inactive
Nc1nc2n(n1)C(c1cccc(Cl)c1)CC(c1ccc(F)cc1)N2 (stereo not given)	none
CC1(C(=O)N2CC3(CC(c4cccc(NC(=O)COc5ccc(Cl)cc5)c4)=NO3)C[C@@H]2C(N)=O)CC1 (stereo not given in full)	none
Cc1ccccc1OCc1occc1C(=O)Nc1cccc(-n2cnnn2)c1	Mdm2-MdmX inh 59 | Mdm2-MdmX conf 47 | Full FLuc ctr 47
CCCCCCCCCC[N+](C)(C)CC/C=C1/c2ccccc2Sc2ccc(Cl)cc21	Calb FLC inconclusive, Mdm2-MdmX inh 82.8, Beta apoptosis 91.4, CSC inhib 105.6 | Mdm2-MdmX conf 76.5 | Full FLuc ctr inactive
O=C(CCl)N=c1sccn1Cc1cccc2ccccc12	none (no result: NALP3 yeast inh, Mdm2-MdmX inh, Beta apoptosis, CSC inhib)
O=C(NCCN1C(=O)S/C(=C\c2ccccc2)C1=O)C1CCN(S(=O)(=O)c2cccs2)CC1	none
CCCCCCCCCCC[N+](C)(C)CC/C=C1/c2ccccc2Sc2ccc(Cl)cc21	Calb FLC 84.5, Mdm2-MdmX inh 77.8, Beta apoptosis 98.0 | Mdm2-MdmX conf 68.6 | Full FLuc ctr inactive
CC1CCCC(C)N1C(=O)c1cccc2c1-c1ccccc1/C2=N/O (stereo not given)	none (no result: T cruzi inh, Calb FLC)
COc1ccc(CCn2c(=N)c(C(=O)NC3CCCC3)cc3c(=O)n4cccc(C)c4nc32)cc1	Mdm2-MdmX inh 88.0 | Mdm2-MdmX conf 52.6 | Full FLuc ctr 57.7
C=CCSC(=C(C#N)C#N)c1cc2c([nH]1)CCCC2	Mdm2-MdmX inh 81.1, CSC inhib 100.5 (no result: Calb FLC) | Mdm2-MdmX conf inactive
COc1ccccc1-c1nnc(Nc2nc3c(OC)cccc3s2)o1	T cruzi inh 63, Mdm2-MdmX inh 59 | Mdm2-MdmX conf 68 | Full FLuc ctr 72
Cc1ccc(C)c(NC(=O)Cn2nnc(-c3ccc(N4CCOCC4)cc3)n2)c1	Mdm2-MdmX inh 83 | Mdm2-MdmX conf inactive | Full FLuc ctr 83
c1ccc(CNc2ncnc3c2cnn3-c2ccccc2)cc1	none
c1ccc(Nc2nc(N3CCOCC3)nc(N3CCOCC3)n2)cc1	Mdm2-MdmX inh 56 (no result: CSC inhib) | Mdm2-MdmX conf inactive
Cc1ccc2c3c(cccc13)-c1ccccc1C2=O	none
Cc1ccc(-n2nc3c(N4CCC(C(=O)NCCc5ccccc5C)CC4)nnc(C)c3c2C)cc1	T cruzi inh 55, Mdm2-MdmX inh 98, CSC inhib 83 | Mdm2-MdmX conf 43 | Full FLuc ctr 53
O=C(Nc1nc(-c2cccc([N+](=O)[O-])c2)cs1)C(c1ccccc1)c1ccccc1	none
CCCNC(=O)c1ccc2c(=O)c(O)c(-c3ccc(C)cc3)[nH]c2c1	Mdm2-MdmX inh 58, Beta apoptosis 82 | Mdm2-MdmX conf 51 | Full FLuc ctr 48
COCCN1C(=O)N[C@@H](CCc2ccccc2)[C@@H](C(=O)OC)[C@H]1C	none
COc1cccc2cc(C(=O)NCCN3CCOCC3)oc12	none
